Tests used:
[1] = biological target: T1, ICOS-ICOSL (Homo sapiens, UniProt O75144+Q9Y6W8); assay: Inhibition of C-terminal IgG1 Fc region fused human ICOS extracellular domain (1 to 141 residues)/C-terminal polyhistidine tagged human ICOSL extracellular domain (1 to 258 residues) interaction incubated for 1 hr by TR-FRET assay; format: protein assay
T1 sequence (O75144 whole entry): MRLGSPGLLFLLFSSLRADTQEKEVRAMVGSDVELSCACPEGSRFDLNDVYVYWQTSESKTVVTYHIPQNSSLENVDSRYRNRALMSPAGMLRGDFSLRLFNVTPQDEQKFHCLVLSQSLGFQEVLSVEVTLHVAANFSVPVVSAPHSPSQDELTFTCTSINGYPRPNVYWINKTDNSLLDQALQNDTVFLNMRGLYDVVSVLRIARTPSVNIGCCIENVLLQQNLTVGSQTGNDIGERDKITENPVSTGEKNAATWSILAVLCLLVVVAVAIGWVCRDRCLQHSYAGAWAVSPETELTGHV
T1 sequence (Q9Y6W8 whole entry): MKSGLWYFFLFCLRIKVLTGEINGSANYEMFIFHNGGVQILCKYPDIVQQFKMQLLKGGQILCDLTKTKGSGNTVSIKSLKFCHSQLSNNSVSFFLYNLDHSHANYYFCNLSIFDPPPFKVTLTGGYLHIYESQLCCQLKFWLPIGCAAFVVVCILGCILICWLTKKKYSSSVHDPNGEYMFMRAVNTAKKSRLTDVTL
In short: (§1)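 Fc-tagged human ICOS and His-tagged ICOSL, 10 nM each final, with Tb cryptate anti-His mAb (1 nM) donor and XL665 anti-human Ab (10 nM) acceptor. Compounds in DMSO (0.1%)/PBS pH 7.4, 1 h at room temperature. Read 665/620 nm ratio ×100 with 340 nm excitation. Percent inhibition scaled 0% (DMSO) to 100% (1 μM anti-ICOS mAb). Triplicate, single run. Single-dose screen at 50 μM final; IC50 from dose–response.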

[2] = biological target: T2, ICOS-ICOSL (Homo sapiens) (UniProt O75144+Q9Y6W8); assay: Inhibition of human ICOS expressed in Jurkat T cells coexpressing TCR/CD3 and NanoLuc luciferase reporter/ICOSL (unknown origin) expressed in CHO-K1 cells interaction assessed as reduction in luminescence; format: cell-based; details: dose 5-20 µM
In short: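 Commercial blockade kit, run per manufacturer's protocol. ICOS effector Jurkat cells (NanoLuc reporter) co-cultured with ICOSL/CHO-K1 cells carrying a TCR/CD3 activator. Compound tested at 5, 10 and 20 μM; anti-ICOS mAb (100 nM) as positive control. Luminescence compared with untreated control. Triplicate, single run.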

[3] = test system: HEL 299; assay: Cytotoxicity against human HEL 299 cells; format: toxicity, cell-based
[4] = Metabolic stability in human plasma measured at 120 mins; format: ADME, cell-free; details: 2 h
[5] = Stability in simulated gastric fluid at pH 1.6; format: ADME; details: simulated gi fluid
[6] = Stability in simulated intestinal fluid at pH 6.5; format: ADME; details: simulated gi fluid
[7] = Metabolic stability in rat liver microsomes; format: ADME, Microsome
[8] = biological target: T1, ICOS-ICOSL; assay: Inhibition of ICOS (unknown origin)/C-terminal IgG1 FC region fused human ICOSL interaction by ELISA; format: protein assay
In short: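 Commercial ICOS/ICOSL ELISA kit, run per manufacturer's protocol. Anti-ICOS antagonist mAb as positive control. Triplicate, single run.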

[9] = biological target: T2, ICOS-ICOSL (Homo sapiens); assay: Inhibition of C-terminal IgG1 Fc region fused human ICOS extracellular domain (1 to 141 residues)/C-terminal polyhistidine tagged human ICOSL extracellular domain (1 to 258 residues) interaction assessed as reduction in FRET signal at 50 uM incubated for 1 hr by TR-FRET assay relative to control; format: protein assay; in short: as §1

Row | IC50 [1] | Structure (SMILES) | also measured
1 | > 50 µM | O=C(Nc1ccc(Cl)cc1)c1c(O)ccc2c1[nH]c1ccccc12 | –
2 | 37.1 µM | O=C(Cc1ccccn1)Nc1cc(Cl)cc2c1[nH]c1cnccc12 | –
3 | 28.6 µM | O=C(Nc1cc(Cl)cc2c1[nH]c1cnccc12)c1ccccn1 | –
4 | 18.4 µM | O=C(Nc1cc(Cl)cc2c1[nH]c1cnc(NCc3ccccc3)cc12)c1ccncc1 | –
5 | 15.5 µM | O=C(Nc1cc(Cl)cc2c1[nH]c1cnc(NCc3ccccc3)cc12)c1ccccn1 | –

Continued, compound first:

Row | Structure (SMILES) | IC50 [1] | also measured
6 | COc1cccc(C(=O)Nc2cc(Cl)cc3c2[nH]c2cnccc23)c1 | 36.7 µM | –
7 | COc1ccc(C(=O)Nc2cc(Cl)cc3c2[nH]c2cnccc23)cc1 | 49.3 µM | –
8 | COc1c(Cl)cc2c([nH]c3cnccc32)c1NC(=O)c1cncnc1C | 5.65 µM | –
9 | O=C(Nc1cc(Cl)cc2c1[nH]c1cnc(NCc3ccccc3)cc12)c1cccnc1 | 4.68 µM | inhibition [2]: Dose-Dependent Effect; Activity [3]: Non-Toxic; Stability [4]: Stable; Stability [5]: Stable; Stability [6]: Stable; Stability [7]: Stable
10 | CC1(C)CN[C@@H](C(=O)Nc2cc(Cl)cc3c2[nH]c2cnccc23)CO1 | 11.1 µM | –
11 | CCOc1ccc(-c2nc(C(=O)Nc3ccccc3Cl)cc3c2[nH]c2ccccc23)cc1OC | > 50 µM | –
12 | O=C(Nc1ccc(Cl)cc1)c1cc2c(cc1O)[nH]c1ccccc12 | > 50 µM | –
13 | COc1c(Cl)cc2c([nH]c3cnccc32)c1NC(=O)c1cccnc1C | 12.2 µM | IC50 [8]: 10.3 µM; inhibition [9]: > 90%
14 | O=C(Nc1cc(Cl)cc2c1[nH]c1cnccc12)c1ccncc1 | 31 µM | –
15 | O=C(Nc1cc(Cl)cc2c1[nH]c1cnccc12)c1ccccc1 | > 50 µM | –
16 | O=C(Nc1cc(Cl)cc2c1[nH]c1cnccc12)c1cccnc1 | 13.9 µM | –
17 | COc1ccccc1C(=O)Nc1cc(Cl)cc2c1[nH]c1cnccc12 | 43.7 µM | –

Source: ChEMBL document CHEMBL5329171, “First-in-class small molecule inhibitors of ICOS/ICOSL interaction as a novel class of immunomodulators” (RSC Med Chem, 2023)
